Experimental data from different studies.
Compare with care: the assays were run in different laboratories.
Effect on: enzyme activity
Mode: inhibitor
KIT: Mast/stem cell growth factor receptor Kit (KIT, Homo sapiens, UniProt P10721)
PIK3CD: Phosphatidylinositol 4,5-bisphosphate 3-kinase catalytic subunit delta isoform (PIK3CD, Homo sapiens, UniProt O00329)

The IC50 of `CN(C)CCNC(=O)c1ccc(-c2nc3ccc4[nH]ncc4c3c3c2CCCC3)c(F)c1` is reported as 887 nM (KIT).
`CN(C)C(=O)c1cc2cnc(Nc3ccc(-c4cccc5c(=O)cc(N6CCOCC6)oc45)cn3)nc2n1C1CCCC1` has an IC50 of 2390 nM (PIK3CD; radiometric).
`Cc1ccc(CN2C(=O)C(=Nc3c(C(C)C)cccc3C(C)C)c3ccccc32)cc1` gave an IC50 of 233 nM (PIK3CD; ADP detection).
`CCc1nc(C(N)=O)c(Nc2ccc(N3CCC(N4CCN(C)CC4)CC3)c(OC)c2)nc1NC1CCOCC1` has an IC50 of 150 nM (KIT).
For `CN1CCN(c2cc(=O)c3ccc(Nc4ncc5cc(C(=O)N(C)C)n(C6CCCC6)c5n4)cc3o2)CC1`, the IC50 was greater than 10000 nM (PIK3CD; radiometric).
With `Cc1n[nH]c2ccc3nc(-c4ccc(C(=O)NCCN(C)C)cc4F)c4c(c3c12)CCCCC4` the IC50 was 261 nM (KIT).
With `Cc1cccc(N=C2C(=O)Nc3ccccc32)c1` the IC50 was 88.9 nM (PIK3CD; ADP detection).
`COc1c(Cl)cccc1Nc1c(-c2ccncc2OC[C@@H]2COCCO2)[nH]c2c1C(=O)NCC2` has an IC50 of 13.9 nM (Receptor tyrosine-protein kinase erbB-4 (ERBB4, Homo sapiens, UniProt Q15303); TR-FRET).
The IC50 of `CN(C)C(=O)c1cc2cnc(Nc3ccc(-c4ccc5c(=O)cc(N6CCNCC6)oc5c4)cc3)nc2n1C1CCCC1` is reported as 9500 nM (PIK3CD; radiometric).
The IC50 of `Oc1ccc(-c2nc(-c3ccncc3)c(-c3ccc(F)cc3)[nH]2)cc1` is reported as 25500 nM (Tau-tubulin kinase 1 (TTBK1, Homo sapiens, UniProt Q5TCY1)).
`O=C1C(=Nc2ccccc2I)c2ccccc2N1Cc1ccc(Br)cc1` gave an IC50 of 139 nM (PIK3CD; ADP detection).
For `COc1ccc(-c2cc(=O)c3cccc(Nc4ncc5cc(C(=O)N(C)C)n(C6CCCC6)c5n4)c3o2)cc1`, the IC50 was greater than 10000 nM (PIK3CD; radiometric).
With `Cc1n[nH]c2ccc3nc(-c4ccc(C(=O)NCCN(C)C)cc4)c4c(c3c12)CCCC4` the IC50 was 208 nM (KIT).
The IC50 of `CN(C)C(=O)c1cc2cnc(Nc3cncc(-c4ccc5c(=O)cc(N6CCOCC6)oc5c4)c3)nc2n1C1CCCC1` is reported as 137 nM (PIK3CD; radiometric).
For `O=C1Nc2ccccc2C1=Nc1cccc(Cl)c1`, the IC50 was 83.7 nM (PIK3CD; ADP detection).
`CN(C)CCNC(=O)c1ccc(-c2nc3ccc4[nH]ncc4c3c3c2CCCC3)cc1` gave an IC50 of greater than 1000 nM (KIT).
For `CCc1ccc(N=C2C(=O)Nc3ccccc32)cc1`, the IC50 was 455 nM (PIK3CD; ADP detection).
`COc1ccccc1N1CCN(C(=O)c2cccc(S(=O)(=O)n3cncn3)c2)CC1` gave an IC50 of 176 nM (Prostaglandin reductase 2 (Homo sapiens, UniProt Q8N8N7); lysate).
`CN(C)C(=O)c1cc2cnc(Nc3ccc(-c4cccc5c(=O)cc(N6CCOCC6)oc45)c(F)c3)nc2n1C1CCCC1` has an IC50 of 40.5 nM (PIK3CD; radiometric).
`CC(C)c1cccc(C(C)C)c1N=C1C(=O)N(Cc2cccc(Cl)c2)c2ccccc21` has an IC50 of 238 nM (PIK3CD; ADP detection).
